Measurements as given in ChEMBL document CHEMBL4385606, “3,5,7-Substituted Pyrazolo[4,3- d]pyrimidine Inhibitors of Cyclin-Dependent Kinases and Their Evaluation in Lymphoma Models” (J Med Chem, 2019).
Activity calls are given as the source filed them. The rule behind the calls is not given here.

Experiments:
[1] = test system: SU-DHL10; assay: Antiproliferative activity against human SUDHL10 cells assessed as growth inhibition measured after 72 hrs by calcein AM dye-based fluorescence assay; assay type: functional, cell-based; settings: SU-DHL10, 72 h
Summary of the method: (§1)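 Cells exposed in triplicate to six concentrations for 72 h; calcein AM added for 1 h, live-cell fluorescence read at 485/538 nm (ex/em). GI50 taken from dose-response curves.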

[2] = test system: Mus musculus; assay: Ex vivo antitumor activity against human Mino cells xenografted NSG mouse assessed as down regulation of MCL1 expression at 5 to 10 mg/kg, iv measured after 24 hrs by immunoblotting analysis; assay type: functional, organism-based
Summary of the method: (§2)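 NSG mice bearing palpable s.c. tumors received a single i.v. dose (5 or 10 mg/kg) and were euthanized after 24 h. Excised tumors were filtered through 45 µm nylon mesh, lysed and run on SDS-PAGE, transferred to nitrocellulose, probed overnight with primary antibodies in PBS with 5% milk and 0.1% Tween 20, then peroxidase secondaries, with chemiluminescent detection.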

[3] = biological target: Cyclin-dependent kinase 9 (Homo sapiens) (UniProt P50750); assay: Inhibition of CDK9 in human Mino cells assessed as decrease in phosphorylation of RNA polymerase 2 C-terminal domain at Ser 2 residue at 12.5 nM by immunoblotting analysis; assay type: cell-based; settings: TDE = time-dependent effect
Sequence of Cyclin-dependent kinase 9 (Homo sapiens) (P50750 whole entry, the tested form may be a part): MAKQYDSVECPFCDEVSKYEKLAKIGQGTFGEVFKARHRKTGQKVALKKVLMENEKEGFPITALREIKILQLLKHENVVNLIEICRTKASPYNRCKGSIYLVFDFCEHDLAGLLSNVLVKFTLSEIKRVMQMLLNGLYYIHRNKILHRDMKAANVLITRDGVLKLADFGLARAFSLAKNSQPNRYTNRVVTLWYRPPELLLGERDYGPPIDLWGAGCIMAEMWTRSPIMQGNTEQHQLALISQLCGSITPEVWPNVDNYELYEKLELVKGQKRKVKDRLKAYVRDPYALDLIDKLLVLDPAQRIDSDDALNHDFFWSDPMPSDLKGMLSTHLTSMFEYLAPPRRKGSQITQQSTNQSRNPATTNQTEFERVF
Summary of the method: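 MINO lymphoma cells exposed to 12.5 nM for up to 24 h (time course). Lysates separated by SDS-PAGE, transferred to nitrocellulose, probed overnight with specific primary antibodies diluted in PBS with 5% milk and 0.1% Tween 20, then peroxidase-conjugated secondaries; chemiluminescence imaged with a CCD camera.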

[4] = biological target: CDK7/Cyclin H/MNAT1 (Homo sapiens, UniProt P50613); assay: Inhibition of recombinant human N-terminal GST-His6-fused CDK7 (M1 to F346 residues)/N-terminal His-tagged cyclin H (M1 to L323 residues)/N-terminal His6-tagged MAT1 (M1 to S306 residues) expressed in baculovirus infected Sf9 insect cells using (YSPTSPS)2KK as substrate measured in presence of [gamma-33P]ATP
Sequence of CDK7/Cyclin H/MNAT1 (P51946 whole entry, the tested form may be a part): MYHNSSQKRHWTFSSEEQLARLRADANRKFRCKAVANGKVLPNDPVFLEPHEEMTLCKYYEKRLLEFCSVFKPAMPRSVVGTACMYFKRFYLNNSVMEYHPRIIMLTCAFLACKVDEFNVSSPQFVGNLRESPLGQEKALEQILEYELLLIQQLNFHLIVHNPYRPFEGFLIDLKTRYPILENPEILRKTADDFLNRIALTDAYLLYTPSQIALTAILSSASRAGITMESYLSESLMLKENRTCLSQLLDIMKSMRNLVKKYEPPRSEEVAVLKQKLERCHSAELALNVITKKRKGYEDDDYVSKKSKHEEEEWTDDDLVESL
Sequence of CDK7/Cyclin H/MNAT1 (P50613 whole entry, the tested form may be a part): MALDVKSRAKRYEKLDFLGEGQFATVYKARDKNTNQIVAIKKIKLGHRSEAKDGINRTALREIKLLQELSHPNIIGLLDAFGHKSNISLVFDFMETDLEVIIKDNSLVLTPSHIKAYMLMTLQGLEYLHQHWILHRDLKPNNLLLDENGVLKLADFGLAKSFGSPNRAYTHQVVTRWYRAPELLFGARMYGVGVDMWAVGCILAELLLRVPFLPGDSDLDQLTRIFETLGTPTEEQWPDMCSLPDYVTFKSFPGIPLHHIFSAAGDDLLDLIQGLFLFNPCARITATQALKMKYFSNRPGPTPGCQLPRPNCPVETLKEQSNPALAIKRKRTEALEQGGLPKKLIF
Sequence of CDK7/Cyclin H/MNAT1 (P51948 whole entry, further chain, the tested form may be a part): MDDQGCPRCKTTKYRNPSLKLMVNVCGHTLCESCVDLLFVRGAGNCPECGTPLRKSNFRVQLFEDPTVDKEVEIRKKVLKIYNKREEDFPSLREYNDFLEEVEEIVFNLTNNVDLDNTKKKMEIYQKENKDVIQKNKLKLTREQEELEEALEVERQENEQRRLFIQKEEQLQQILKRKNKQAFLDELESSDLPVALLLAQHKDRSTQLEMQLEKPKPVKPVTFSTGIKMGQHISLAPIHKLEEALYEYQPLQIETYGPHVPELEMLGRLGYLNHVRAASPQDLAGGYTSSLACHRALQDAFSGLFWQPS
Summary of the method: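 CDK/cyclin complexes tested in triplicate at minimum; IC50 values reported from those replicate determinations.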

[5] = organism: Homo sapiens; assay: Induction of apoptosis in human Mino cells assessed as induction of PARP1 cleavage at 12.5 nM after 2 to 24 hrs by immunoblotting analysis; assay type: functional, cell-based
Summary of the method: (§3)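 Lymphoma cell lines were cultured as the providers instruct and exposed to compound at several doses or for several times. Lysates were run on SDS-PAGE and blotted to nitrocellulose. Blots were blocked, incubated overnight with primary antibodies diluted in PBS with 5% milk and 0.1% Tween 20, then with peroxidase-conjugated secondaries, and detected by chemiluminescence on a CCD camera.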

[6] = test system: Raji; assay: Antiproliferative activity against human Raji cells assessed as growth inhibition measured after 72 hrs by calcein AM dye-based fluorescence assay; assay type: functional, cell-based; summary of the method: as §1
[7] = biological target: Cyclin-dependent kinase 2 (Homo sapiens) (UniProt P24941); assay: Inhibition of CDK2 in human Mino cells assessed as decrease in phosphorylation of Rb at Ser 780 residue at 12.5 nM by immunoblotting analysis; assay type: cell-based; settings: TDE = time-dependent effect
Summary of the method: (§4)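 MINO lymphoma cells were treated at 12.5 nM, with time points over 24 h. Lysates were separated by SDS-PAGE and blotted to nitrocellulose. Phospho-RNA polymerase II CTD (Ser2, Ser5) and phospho-Rb (Ser608, Ser780) were probed with primary antibodies overnight and peroxidase-conjugated secondaries. Detection was by chemiluminescence on a CCD camera.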

[8] = organism: Homo sapiens; assay: Induction of apoptosis in human Mino cells assessed as caspase 3 activation at 12.5 nM after 2 to 24 hrs by immunoblotting analysis; assay type: functional, cell-based; summary of the method: as §3
[9] = biological target: Cyclin-dependent kinase 7 (Homo sapiens) (UniProt P50613); assay: Inhibition of CDK7 in human Mino cells assessed as decrease in phosphorylation of Rb at Ser 608 residue at 12.5 nM by immunoblotting analysis; assay type: cell-based; settings: TDE = time-dependent effect; summary of the method: as §4
Sequence of Cyclin-dependent kinase 7 (Homo sapiens) (P50613 whole entry): as the sequence (P50613 whole entry, the tested form may be a part) above

[10] = test system: Mus musculus; assay: Ex vivo antitumor activity against human Mino cells xenografted NSG mouse assessed as increase in cleaved caspase 7 expression at 5 to 10 mg/kg, iv measured after 24 hrs by immunoblotting analysis; assay type: functional, organism-based; summary of the method: as §2
[11] = Antiproliferative activity against human Mino cells assessed as growth inhibition measured after 72 hrs by calcein AM dye-based fluorescence assay; assay type: functional, cell-based; summary of the method: as §1
[12] = organism: Homo sapiens; assay: Induction of apoptosis in human Mino cells assessed as decrease in XIAP level at 1.5 to 12.5 nM after 24 hrs by immunoblotting analysis; assay type: functional, cell-based; summary of the method: as §3
[13] = test system: Mus musculus; assay: Ex vivo antitumor activity against patient derived VFN-M1 cells xenografted NSG mouse assessed as down regulation of MCL1 expression at 10 mg/kg, iv measured after 24 hrs by immunoblotting analysis
[14] = test system: HeLa; assay: Antiproliferative activity against human HeLa cells assessed as growth inhibition measured after 72 hrs by calcein AM dye-based fluorescence assay; assay type: functional, cell-based; summary of the method: as §1
[15] = test system: JeKo-1; assay: Antiproliferative activity against human JeKo1 cells assessed as growth inhibition measured after 72 hrs by calcein AM dye-based fluorescence assay; assay type: functional, cell-based; settings: JeKo-1, 72 h; summary of the method: as §1

- GI50 [1]: 17 nM
- IC50 [1]: 17 nM
- inhibition [3]: Tde
- IC50 [4]: 124 nM
- GI50 [6]: 38 nM
- IC50 [6]: 38 nM
- inhibition [7]: Tde
- inhibition [9]: Tde
- GI50 [14]: 21.6 nM
- IC50 [14]: 17 nM
SMILES: CC(C)c1n[nH]c2c(NCc3ccc(-c4ccccn4)cc3)nc(SCCN)nc12
- Activity [2]: Active
- Activity [5]: Active
- Activity [8]: Active
- Activity [10]: Active
- GI50 [11]: 16 nM
- IC50 [11]: 16 nM
- Activity [12]: Active
- Activity [13]: Active
- GI50 [15]: 14 nM
- IC50 [15]: 14 nM
